Measured values taken from ChEMBL document CHEMBL1123544, “Syntheses of 5,6,7- and 5,7,8-trioxygenated 3',4'-dihydroxyflavones having alkoxy groups and their inhibitory activities against arachidonate 5-lipoxygenase” (J Med Chem, 1986).

biological target: T1, Polyunsaturated fatty acid 5-lipoxygenase (Rattus norvegicus, UniProt P12527); test: Ability to inhibit 5-lipoxygenase in rat basophilic leukemia cells.; format: cell-based, RBL-1
T1 sequence (P12527 whole entry): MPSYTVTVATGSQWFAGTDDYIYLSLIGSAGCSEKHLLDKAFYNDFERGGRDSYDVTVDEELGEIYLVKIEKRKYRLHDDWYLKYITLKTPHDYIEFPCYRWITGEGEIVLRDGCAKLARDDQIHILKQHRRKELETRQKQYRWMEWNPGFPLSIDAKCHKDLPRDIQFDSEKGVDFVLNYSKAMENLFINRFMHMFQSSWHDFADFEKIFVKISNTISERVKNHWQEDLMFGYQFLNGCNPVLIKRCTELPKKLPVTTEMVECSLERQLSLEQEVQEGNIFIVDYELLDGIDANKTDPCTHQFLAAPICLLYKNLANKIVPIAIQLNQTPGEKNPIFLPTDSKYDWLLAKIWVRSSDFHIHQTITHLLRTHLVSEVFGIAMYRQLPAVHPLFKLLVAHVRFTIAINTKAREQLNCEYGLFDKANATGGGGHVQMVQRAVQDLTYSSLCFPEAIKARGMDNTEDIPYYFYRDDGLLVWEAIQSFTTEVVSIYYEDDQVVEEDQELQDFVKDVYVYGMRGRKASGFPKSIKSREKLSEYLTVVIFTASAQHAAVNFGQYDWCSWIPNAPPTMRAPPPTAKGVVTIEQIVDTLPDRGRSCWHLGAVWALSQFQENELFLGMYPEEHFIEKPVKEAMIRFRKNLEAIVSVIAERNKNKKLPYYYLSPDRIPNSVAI
Method in brief: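 Enzyme: RBL cell sonicate high-speed supernatant, 25–50% ammonium sulfate cut, desalted on Sephadex G-25 (68 μg protein). Compound in ethanol preincubated 5 min with enzyme. Reaction started with 25 μM [1-14C]arachidonic acid, 30 °C for 5 min in 50 mM potassium phosphate pH 7.4 with 2 mM ATP and 2 mM CaCl2. Radio-TLC of 5-HPETE; IC50 from concentration series.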

Row | IC50 [nM] | Structure (SMILES)
1 | 110 | COc1cc(O)c2c(=O)cc(-c3ccc(O)c(O)c3)oc2c1OC
2 | 18 | CCCCCCCCCCCCOc1c(OC)c(OC)cc2oc(-c3ccc(O)c(O)c3)cc(=O)c12
3 | 1000 | COc1cc2oc(-c3ccc(OC(C)=O)c(OC(C)=O)c3)cc(=O)c2c(OC)c1OC
4 | 15 | CCCCOc1c(OC)cc2oc(-c3ccc(O)c(O)c3)cc(=O)c2c1O
5 | 26 | CCCCCCCCCCCCOc1c(OC)cc2oc(-c3ccc(O)c(O)c3)cc(=O)c2c1O
6 | 10000 | CCCCCCCCCCCCCCCCCCOc1c(OC)cc2oc(-c3ccc(O)c(O)c3)cc(=O)c2c1OC
7 | 16 | COc1cc2oc(-c3ccc(O)c(O)c3)cc(=O)c2c(OCCC(C)C)c1OC
8 | 110 | CCCCCCCCCCCCOc1c(OC)cc(O)c2c(=O)cc(-c3ccc(O)c(O)c3)oc12
9 | 20 | CCCCCCOc1c(OC)cc2oc(-c3ccc(O)c(O)c3)cc(=O)c2c1O
10 | 28 | CCCCCOc1c(OC)cc2oc(-c3ccc(OC(C)=O)c(OC(C)=O)c3)cc(=O)c2c1OC
11 | 15 | CCCCCCOc1c(OC)c(OC)cc2oc(-c3ccc(O)c(O)c3)cc(=O)c12
12 | 110 | CCCCCCCCCCCCOc1c(OC)cc(OC)c2c(=O)cc(-c3ccc(O)c(O)c3)oc12
13 | 19 | CCCCCCCCOc1c(OC)c(OC)cc2oc(-c3ccc(O)c(O)c3)cc(=O)c12
14 | 32 | CCCCCOc1c(OC)c(OC)cc2oc(-c3ccc(O)c(O)c3)cc(=O)c12
15 | 11 | CCCCCCCCOc1c(OC)cc2oc(-c3ccc(O)c(O)c3)cc(=O)c2c1O
16 | 100 | CCCCCCCCCCCCOc1cc2oc(-c3ccc(O)c(O)c3)cc(=O)c2c(OC)c1OC
17 | 33 | CCCCCCCCCCCCOc1cc(OC)c2c(=O)cc(-c3ccc(O)c(O)c3)oc2c1OC
18 | 52 | CCCCOc1c(OC)cc2oc(-c3ccc(O)c(O)c3)cc(=O)c2c1OC
19 | 42 | CCCCCCCCOc1c(OC)cc2oc(-c3ccc(OC(C)=O)c(OC(C)=O)c3)cc(=O)c2c1OC
20 | 10000 | CCCCCCCCCCCCCCCCCCOc1c(OC)cc2oc(-c3ccc(OC(C)=O)c(OC(C)=O)c3)cc(=O)c2c1OC
21 | 1500 | CCCCCCCCCCCCCCCCOc1c(OC)cc2oc(-c3ccc(O)c(O)c3)cc(=O)c2c1OC
22 | 50 | CCCCCCOc1c(OC)cc2oc(-c3ccc(OC(C)=O)c(OC(C)=O)c3)cc(=O)c2c1OC
23 | 70 | CCCCCCCCCCCCCCOc1c(OC)cc2oc(-c3ccc(O)c(O)c3)cc(=O)c2c1OC
24 | 100 | CCCCOc1c(OC)cc2oc(-c3ccc(OC(C)=O)c(OC(C)=O)c3)cc(=O)c2c1OC
25 | 9 | COc1cc2oc(-c3ccc(O)c(O)c3)cc(=O)c2c(O)c1OCCC(C)C
26 | 9000 | CCCCCCCCCCCCCCCCCCOc1c(OC)c(OC)cc2oc(-c3ccc(O)c(O)c3)cc(=O)c12

Row | IC50 [nM] | Structure (SMILES)
27 | 11 | CCCCCCCCCCOc1c(OC)cc2oc(-c3ccc(O)c(O)c3)cc(=O)c2c1O
28 | 22 | CCCCCCCCCCCCOc1cc(OC)c(OC)c2oc(-c3ccc(O)c(O)c3)cc(=O)c12
29 | 180 | CCCCCCCCCCCCOc1cc(O)c2c(=O)cc(-c3ccc(O)c(O)c3)oc2c1OC
30 | 28 | CCCCCCCCCCCCCCOc1c(OC)c(OC)cc2oc(-c3ccc(O)c(O)c3)cc(=O)c12
31 | 140 | CCCCCCCCCCCCOc1cc2oc(-c3ccc(O)c(O)c3)cc(=O)c2c(O)c1OC
32 | 14 | CCCCCCOc1c(OC)cc2oc(-c3ccc(O)c(O)c3)cc(=O)c2c1OC
33 | 140 | CCCCCCCCCCCCCCCCOc1c(OC)c(OC)cc2oc(-c3ccc(O)c(O)c3)cc(=O)c12
34 | 45 | CCCCOc1c(OC)c(OC)cc2oc(-c3ccc(O)c(O)c3)cc(=O)c12
35 | 10000 | CCCCCCCCCCCCCCOc1c(OC)cc2oc(-c3ccc(O)c(O)c3)cc(=O)c2c1O
36 | 30 | CCCCCCCCCCCCOc1c(OC)cc2oc(-c3ccc(O)c(O)c3)cc(=O)c2c1OC
37 | 30 | CCCCCCCCCCOc1c(OC)cc2oc(-c3ccc(OC(C)=O)c(OC(C)=O)c3)cc(=O)c2c1OC
38 | 18 | CCCCCCCCCCOc1c(OC)c(OC)cc2oc(-c3ccc(O)c(O)c3)cc(=O)c12
39 | 240 | COc1cc2oc(-c3ccc(O)c(O)c3)cc(=O)c2c(OC)c1OC
40 | 430 | COc1cc(OC)c2c(=O)cc(-c3ccc(O)c(O)c3)oc2c1OC
41 | 22 | CCCCCCCCOc1c(OC)cc2oc(-c3ccc(O)c(O)c3)cc(=O)c2c1OC
42 | 75 | CCCCCCCCCCCCOc1c(OC)cc2oc(-c3ccc(OC(C)=O)c(OC(C)=O)c3)cc(=O)c2c1OC
43 | 10000 | CCCCCCCCCCCCCCCCCCOc1c(OC)cc2oc(-c3ccc(O)c(O)c3)cc(=O)c2c1O
44 | 26 | COc1cc2oc(-c3ccc(O)c(O)c3)cc(=O)c2c(OC)c1OCCC(C)C
45 | 10000 | CCCCCCCCCCCCCCCCOc1c(OC)cc2oc(-c3ccc(OC(C)=O)c(OC(C)=O)c3)cc(=O)c2c1OC
46 | 95 | COc1cc2oc(-c3ccc(O)c(O)c3)cc(=O)c2c(O)c1OC [CIRSILIOL]
47 | 22 | CCCCCOc1c(OC)cc2oc(-c3ccc(O)c(O)c3)cc(=O)c2c1O
48 | 35 | CCCCCOc1c(OC)cc2oc(-c3ccc(O)c(O)c3)cc(=O)c2c1OC
49 | 10000 | CCCCCCCCCCCCCCCCOc1c(OC)cc2oc(-c3ccc(O)c(O)c3)cc(=O)c2c1O
50 | 17 | CCCCCCCCCCOc1c(OC)cc2oc(-c3ccc(O)c(O)c3)cc(=O)c2c1OC
51 | 10000 | CCCCCCCCCCCCCCOc1c(OC)cc2oc(-c3ccc(OC(C)=O)c(OC(C)=O)c3)cc(=O)c2c1OC
